Experiments:
HEK293 [1] = test: Fluorescence intensity in buffer at 1 uM at pH <7 at 25 degC after 12 hrs using FAM-labeled compound by fluorescence spectroscopy
HEK293 [2] = test: Fluorescence intensity in buffer at 1 uM at pH 5 to 8 at 25 degC after 12 hrs using 6'-HF488-labeled compound by fluorescence spectroscopy; conditions: pH 5, 12 h
HEK293 [3] = test: Fluorescence intensity in buffer at 1 uM at pH 5 to 8 at 25 degC after 12 hrs using 5'-HF488-labeled compound by fluorescence spectroscopy; conditions: pH 5, 12 h
[4] = Binding affinity to dsRNA (unknown origin) after 350 to 600 secs by isothermal titration calorimetry assay
[5] = Drug uptake in cytoplasm of human Caco2 cells at 1 uM after 24 hrs using HF488-labeled compound by lysotracker deep red/DAPI based fluorescence assay; type: ADME, cell-based; conditions: caco-2, 24 h
Procedure, shortened: (§1)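 Cells treated with 1 µM HF488-labeled PNA in Opti-MEM at 37 °C, 10% CO2, for 24 h. Acidic organelles then stained with LysoTracker Deep Red and nuclei with DAPI. Intracellular localization assessed by fluorescence microscopy.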

[6] = Drug uptake in cytoplasm of HEK293 cells at 1 uM after 24 hrs using HF488-labeled compound by lysotracker deep red/DAPI based fluorescence assay; type: ADME, cell-based; conditions: human, hek293, 24 h
Procedure, shortened: as §1

[7] = Drug uptake in cytoplasm of human MDA-MB-231 cells at 1 uM after 24 hrs using HF488-labeled compound by lysotracker deep red/DAPI based fluorescence assay; type: ADME, cell-based; conditions: mda-mb-231, 24 h
Procedure, shortened: as §1

[8] = Drug uptake in cytoplasm of human U87MG cells at 1 uM after 24 hrs using HF488-labeled compound by lysotracker deep red/DAPI based fluorescence assay; type: ADME, cell-based; conditions: u-87mg atcc
Procedure, shortened: as §1

HEK293 [9] = test: Drug degradation in HEK293 cells assessed as photobleaching rate at 1 uM after 4 scans using FAM-labeled compound by DAPI staining-based laser scanning microscopic method; type: ADME, cell-based; conditions: human, hek293, 1 µM
Procedure, shortened: (§2)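 Live HEK293 cells incubated 12 h at 37 °C with 1 µM labeled PNA in Opti-MEM, then nuclei stained with DAPI. Laser scanning confocal images (63× objective) taken at 32-s intervals over 30 min, scan average 8. Photostability given as MFI of each scan divided by MFI of the first scan, as a percentage. Mean of three experiments.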

HEK293 [10] = test: Drug degradation in HEK293 cells assessed as photobleaching rate at 1 uM after 12 scans using FAM-labeled compound by DAPI staining-based laser scanning microscopic method; type: ADME, cell-based; conditions: human, hek293, 1 µM
Procedure, shortened: as §2

HEK293 [11] = test: Drug uptake in HEK293 cells at 1 uM after 12 hrs using FAM-labeled compound by flow cytometric method; type: ADME, cell-based; conditions: human, hek293, 12 h
Procedure, shortened: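 HEK293 cells incubated 12 h at 37 °C with 1 µM labeled PNA in Opti-MEM. Cells harvested, resuspended in DPBS and analysed by flow cytometry.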

Cc1cn(CC(=O)N(CCNC(=O)CN(CCNC(=O)CN(CCNC(=O)CN(CCNC(=O)[C@H](CCCCN)NC(=O)COCCOCCNC(=O)COCCOCCN)C(=O)Cn2ccc(N)nc2=O)C(=O)Cn2cc(C)c(=O)[nH]c2=O)C(=O)Cn2ccc(N)nc2=O)CC(=O)NCCN(CC(=O)NCCN(CC(=O)NCCN(CC(=O)NCCN(CC(=O)NCCN(CC(=O)N[C@@H](CCCCN)C(=O)N[C@@H](CCCCN)C(=O)N[C@@H](CCCCN)C(N)=O)C(=O)Cn2ccc(N)nc2=O)C(=O)Cn2ccc(N)nc2=O)C(=O)Cn2cc(C)c(=O)[nH]c2=O)C(=O)Cn2cc(C)c(=O)[nH]c2=O)C(=O)Cn2ccc(N)nc2=O)c(=O)[nH]c1=O
Fluorescence intensity (HEK293 [1]): Not Active
Fluorescence intensity (HEK293 [2]): Active
Fluorescence intensity (HEK293 [3]): Active

Cc1cn(CC(=O)N(CCNC(=O)CN(CCNC(=O)CN(CCNC(=O)CN(CCNC(=O)[C@@H](N)CCCCN)C(=O)Cc2ccc(N)nc2)C(=O)Cn2cc(C)c(=O)[nH]c2=O)C(=O)Cc2ccc(N)nc2)CC(=O)NCCN(CC(=O)NCCN(CC(=O)NCCN(CC(=O)NCCN(CC(=O)NCCN(CC(=O)N[C@H](CCCCN)C(=O)N[C@@H](CCCCN)C(=O)N[C@H](CCCCN)C(N)=O)C(=O)Cc2ccc(N)nc2)C(=O)Cc2ccc(N)nc2)C(=O)Cn2cc(C)c(=O)[nH]c2=O)C(=O)Cn2cc(C)c(=O)[nH]c2=O)C(=O)Cc2ccc(N)nc2)c(=O)[nH]c1=O
Kd [4]: 7.35 nM

Cc1cn(CC(=O)N(CCNC(=O)CN(CCNC(=O)CN(CCNC(=O)CN(CCNC(=O)[C@@H](N)CCCCN)C(=O)Cc2ccc(N)nc2)C(=O)Cn2cc(C)c(=O)[nH]c2=O)C(=O)Cc2ccc(N)nc2)CC(=O)NCCN(CC(=O)NCCN(CC(=O)NCCN(CC(=O)NCCN(CC(=O)NCCN(CC(=O)N[C@@H](CCCCN)C(=O)N[C@@H](CCCCN)C(=O)N[C@@H](CCCCN)C(N)=O)C(=O)Cc2ccc(N)nc2)C(=O)Cc2ccc(N)nc2)C(=O)Cn2cc(C)c(=O)[nH]c2=O)C(=O)Cn2cc(C)c(=O)[nH]c2=O)C(=O)Cc2ccc(N)nc2)c(=O)[nH]c1=O
Drug uptake [5]: Active
Drug uptake [6]: Active
Drug uptake [7]: Active
Drug uptake [8]: Active

Cc1cn(CC(=O)N(CCNC(=O)CN(CCNC(=O)CN(CCNC(=O)CN(CCNC(=O)[C@H](CCCCN)NC(=O)COCCOCCNC(=O)COCCOCCNC(=O)[C@@H](N)CCCCN)C(=O)Cc2ccc(N)nc2)C(=O)Cn2cc(C)c(=O)[nH]c2=O)C(=O)Cc2ccc(N)nc2)CC(=O)NCCN(CC(=O)NCCN(CC(=O)NCCN(CC(=O)NCCN(CC(=O)NCCN(CC(=O)N[C@@H](CCCCN)C(=O)N[C@@H](CCCCN)C(=O)N[C@@H](CCCCN)C(N)=O)C(=O)Cc2ccc(N)nc2)C(=O)Cc2ccc(N)nc2)C(=O)Cn2cc(C)c(=O)[nH]c2=O)C(=O)Cn2cc(C)c(=O)[nH]c2=O)C(=O)Cc2ccc(N)nc2)c(=O)[nH]c1=O
Drug degradation (HEK293 [9]): 20%
Drug degradation (HEK293 [10]): 50%
Drug uptake (HEK293 [11]): Active
